From ChEMBL document CHEMBL3351723, “New derivatives of lupane triterpenoids disturb breast cancer mitochondria and induce cell death” (Bioorg Med Chem, 2014) come the findings set out here.

Activity calls are given as the source filed them. The calls are words filed in the database; no cut-off is given here.

For one series, the system named is MCF7. Nature of the series: Cytotoxicity against human MCF7 cells at 0.125 to 2 ug/ml after 1 to 5 days by sulforhodamine B assay in presence of taxol. The class given is functional, cell-based. In general terms: The SRB assay estimates cell density from bound dye.
In series [1] the test system is Liver microsome. Nature of the series: Induction of mitochondrial function disruption in Wistar Han rat liver mitochondria energized with succinate assessed as State-3 level per mg of protein measured at 0.667 ug/mg of protein (reference value: 130.8 +/- 24.1 nmol/mg protein/min). Type of series: functional.
Series [2] deals with Liver microsome. Description: Induction of mitochondrial function disruption in Wistar Han rat liver mitochondria energized with succinate assessed as State-4 level per mg of protein measured at 0.133 ug/mg of protein (reference value: 33.5 +/- 7.5 nmol/mg protein/min). Type of series: functional.
Series [3] concerns Liver microsome. Nature of the series: Induction of mitochondrial function disruption in Wistar Han rat liver mitochondria energized with succinate assessed as State-4 level per mg of protein measured at 0.333 ug/mg of protein (reference value: 33.5 +/- 7.5 nmol/mg protein/min). The class given is functional.
Series [4] deals with Hs-578T. Nature of the series: Induction of apoptosis in human Hs578T cells assessed as increase in cyclophilin D protein at 1 ug/ml after 24 hrs by Western blot analysis. The class given is functional, cell-based. Summed up:
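About 1.0×10^6 attached and floating HS578T cells, treated 24 h at 1 μg/ml, were lysed in HEPES/sucrose buffer with DTT, PMSF and protease inhibitors. Extracts were stored at -80°C, then p53 and cyclophilin D were semi-quantified by Western blot. Six experiments, mean ± SEM.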
Background: Immunoblotting shows a protein as a band on a membrane.

The nature of series [5]: Induction of mitochondrial function disruption in Wistar Han rat liver mitochondria energized with succinate assessed as adenosine diphosphate/O ratio measured at 0.667 ug/mg of protein (reference value: 2.3 +/- 0.2 no_unit). Type of series: functional.
In series [6] the test system is Liver microsome. Nature of the series: Induction of mitochondrial function disruption in Wistar Han rat liver mitochondria energized with succinate assessed as State-3 level per mg of protein measured at 0.333 ug/mg of protein (reference value: 130.8 +/- 24.1 nmol/mg protein/min). Type of series: functional.
A further series has as its system BJ. Description: Cytotoxicity against human BJ cells at 0.125 to 2 ug/ml after 1 to 5 days by sulforhodamine B assay. The class given is cell-based. An outline of the steps:
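Non-tumor cells seeded at 2×10^4 cells/ml and treated 24 h after seeding, in high-glucose DMEM with pyruvate, 10% FBS and penicillin-streptomycin, 37°C, 5% CO2. Compound exposure 0.125–2 μg/ml for 1, 3 and 5 days, with vehicle controls. Cells fixed and stained with sulforhodamine B for total cell mass. Data given as % of untreated control at each time point; five independent experiments.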

In series [7] the test system is Liver microsome. Nature of the series: Induction of mitochondrial function disruption in Wistar Han rat liver mitochondria energized with succinate assessed as respiratory control ratio measured at 1.333 ug/mg of protein (reference value: 4.1 +/- 0.5 no_unit). Type of series: functional.
Series [8] has as its system Hs-578T. Description: Cytotoxicity against human Hs578T cells at 0.125 to 2 ug/ml after 1 to 5 days by sulforhodamine B assay in presence of taxol. Type of series: functional, cell-based.
The subject of series [9] is Liver microsome. Description: Induction of mitochondrial function disruption in Wistar Han rat liver mitochondria energized with succinate assessed as adenosine diphosphate/O ratio measured at 1.333 ug/mg of protein (reference value: 2.3 +/- 0.2 no_unit). The class given is functional.
A short description of series [10]: Cell cycle arrest against human Hs578T cells assessed as decrease in cells at S phase at 0.5 ug/ml after 24 to 48 hrs by propidium iodide staining based flow cytometry. Type of series: functional. The note with it: Hs-578T. An outline of the steps: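 Log-phase Hs578T cells exposed 24 and 48 h to 0.5 μg/ml. Adherent plus floating cells fixed in cold 70% ethanol, kept overnight at -20°C, washed into PBS-T (132 mM NaCl, 4 mM KCl, 1.2 mM NaH2PO4, 0.1% Tween). Treated with 20 μg/ml RNase for 45 min at 37°C, then propidium iodide for 30 min at 37°C. Phase percentages read by flow cytometry. Mean ± SEM, 5 experiments.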

For series [11], the system named is Hs-578T. Description: Effect on Bax protein level in human Hs578T cells at 1 ug/ml after 24 hrs by Western blot analysis. Type of series: functional, cell-based.
For series [12], the system named is MDA-MB-231. Nature of the series: Cytotoxicity against human MDA-MB-231 cells at 0.125 to 2 ug/ml after 1 to 5 days by sulforhodamine B assay in presence of taxol. Type of series: functional, cell-based.
In series [13] the test system is Liver microsome. Description: Induction of mitochondrial function disruption in Wistar Han rat liver mitochondria energized with succinate assessed as respiratory control ratio measured at 0.333 ug/mg of protein (reference value: 4.1 +/- 0.5 no_unit). The class given is functional.
Series [14] relates to Liver microsome. Nature of the series: Induction of mitochondrial function disruption in Wistar Han rat liver mitochondria energized with succinate assessed as adenosine diphosphate/O ratio measured at 0.333 ug/mg of protein (reference value: 2.3 +/- 0.2 no_unit). The class given is functional.
Series [15] relates to Liver microsome. Description: Reduction in ADP-induced mitochondrial transmembrane electropotential in Wistar Han rat liver mitochondria energized with succinate at >0.7 ug/mg of protein. Type of series: functional.
Series [16] concerns MDA-MB-231. Nature of the series: Cytotoxicity against human MDA-MB-231 cells assessed as reduction in cell number in glucose-free, galactose/glutamine medium after 3 to 5 days. Type of series: functional, cell-based. Summed up:
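Cells grown in glucose-free DMEM with galactose (1.8 g/L), L-glutamine (0.584 g/L), pyruvate and 10% FBS, forcing ATP from oxidative phosphorylation. Exposed to a dose range for 1, 3 and 5 days. Cell number read by sulforhodamine B and expressed as % of control. Mean ± SEM, 5 experiments.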

The subject of series [17] is Liver microsome. Nature of the series: Induction of mitochondrial function disruption in Wistar Han rat liver mitochondria energized with succinate assessed as respiratory control ratio measured at 0.067 ug/mg of protein (reference value: 4.1 +/- 0.5 no_unit). Type of series: functional.
Series [18] has as its system Liver microsome. Nature of the series: Induction of mitochondrial function disruption in Wistar Han rat liver mitochondria energized with succinate assessed as State-3 level per mg of protein measured at 0.067 ug/mg of protein (reference value: 130.8 +/- 24.1 nmol/mg protein/min). Type of series: functional.
Series [19] has as its system Liver microsome. Nature of the series: Induction of mitochondrial function disruption in Wistar Han rat liver mitochondria energized with succinate assessed as adenosine diphosphate/O ratio measured at 0.067 ug/mg of protein (reference value: 2.3 +/- 0.2 no_unit). The class given is functional.
For series [20], the system named is Hs-578T. Nature of the series: Cytotoxicity against human Hs578T cells at 0.125 to 2 ug/ml after 1 to 5 days by sulforhodamine B assay. Type of series: functional, cell-based. An outline of the steps: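 Sulforhodamine B growth assay in high-glucose DMEM with 10% FBS. Cancer cells seeded at 1×10^4 cells/ml; compound (0.125–2 μg/ml) added 24 h after seeding and left for 1, 3 or 5 days. Cells fixed, total mass stained. Expressed as % of untreated cells at the same time point. Mean ± SEM, five independent experiments.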

Series [21] concerns Liver microsome. Nature of the series: Effect on mitochondrial transmembrane potential in Wistar Han rat liver mitochondria energized with succinate assessed as time duration of lag phase at 0.067 ug/mg of protein (reference value: 46.7 +/- 3.9 sec). Type of series: functional. Summed up:
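Isolated male Wistar rat liver mitochondria (1.5 mg protein) in 125 mM sucrose, 65 mM KCl, 5 mM KH2PO4, 2.5 mM MgCl2, 5 mM HEPES pH 7.4, 30°C, with 3 μM TPP+. Compound added for 1 min, then 10 mM succinate plus 3 μM rotenone. State 3 started with ADP (83.3 nmol/mg protein). ΔΨ read with a TPP+-selective electrode and calculated by the Kamo equation without binding correction.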

As to `C=C(C)[C@@H]1CC[C@]2(COC(=O)C[n+]3ccc(N(C)C)cc3)CC[C@]3(C)[C@H](CC[C@@H]4[C@@]5(C)CC[C@H](OC(=O)C[n+]6ccc(N(C)C)cc6)C(C)(C)[C@@H]5CC[C@]43C)[C@@H]12.[Cl-].[Cl-]`, the inhibition result (with MCF7; in the series on Hs-578T [8]; in series [10]; with MDA-MB-231 [12]; in the series on Liver microsome [15]) was “Active” throughout. For the same compound, the Activity in the series on Liver microsome [1] is 141 nmol/min; in the series with Liver microsome [2], 34.5 nmol/min; in the series with Liver microsome [3], 34.8 nmol/min; in the series with Liver microsome [6], 136 nmol/min; in the series on BJ it was “Non-toxic”; with Liver microsome [18], 132 nmol/min. The outcome in the series with Hs-578T [4] was Active. The Ratio in series [5] came to 2.2; in the series with Liver microsome [7], 4; in the series with Liver microsome [9] it was 2.3; in the series on Liver microsome [13] it was 4.4; in the series with Liver microsome [14], 2.2; in the series with Liver microsome [17], 4.1. Further, in the series with Liver microsome [19], the Ratio was 2.4. Besides, the result with Hs-578T [11] was inactive. Besides, in the series on MDA-MB-231 [16], the “Cytotoxicity (active/inactive call)” value is “Active”.
On to `C=C(C)[C@@H]1CC[C@]2(COC(=O)CC[n+]3ccc(N(C)C)cc3)CC[C@]3(C)[C@H](CC[C@@H]4[C@@]5(C)CC[C@H](OC(=O)CC[n+]6ccc(N(C)C)cc6)C(C)(C)[C@@H]5CC[C@]43C)[C@@H]12.[Cl-].[Cl-]`, for which the Activity with Liver microsome [1] is 116 nmol/min; with Liver microsome [2] it was 25.3 nmol/min; with Liver microsome [3], 29.1 nmol/min; with Liver microsome [6], 121 nmol/min; in the series on BJ, “Toxic”; in the series on Liver microsome [18], 127 nmol/min. Besides, the outcome in the series on Hs-578T [4] was Active. The Ratio is 1.6 in series [5]; 4.3 in the series on Liver microsome [7]; 1.8 with Liver microsome [9]; 4.1 in the series on Liver microsome [13]; 1.8 in the series with Liver microsome [14]; 4.3 with Liver microsome [17]. Further, in the series on Liver microsome [19], the Ratio worked out at 1.8. For the same compound, the inhibition entry (in the series on Hs-578T [20]; in [10]) was “Active” in each case. Also, in the series on Hs-578T [11], the outcome was inactive. Also, the “Cytotoxicity (active/inactive call)” value with MDA-MB-231 [16] is “Active”.
With `C=C(C)[C@@H]1CC[C@]2(COC(=O)C[N+](C)(C)C(C)C)CC[C@]3(C)[C@H](CC[C@@H]4[C@@]5(C)CC[C@H](OC(=O)C[N+](C)(C)C(C)C)C(C)(C)[C@@H]5CC[C@]43C)[C@@H]12.[Cl-].[Cl-]`, the inhibition result (in the series with MCF7; in the series with Hs-578T [20]; with Hs-578T [8]; in series [10]; with MDA-MB-231 [12]; with Liver microsome [15]) was “Active” throughout. The TIME in the series on Liver microsome [21] worked out at 0.0139 h. Also, the Activity with Liver microsome [1] worked out at 116 nmol/min; with Liver microsome [2], 28.6 nmol/min; in the series on Liver microsome [3] it was 27.2 nmol/min; with Liver microsome [6], 121 nmol/min; in the series with Liver microsome [18], 117 nmol/min. In the series on Hs-578T [4], the result was Active. In addition, the Ratio in series [5] came to 2.6; in the series with Liver microsome [7], 4.2; in the series on Liver microsome [9], 2.9; in the series with Liver microsome [13], 4.2; in the series with Liver microsome [14], 2.9; in the series with Liver microsome [17], 4. Moreover, in the series with Liver microsome [19], the Ratio came out at 3. For the same compound, the outcome with Hs-578T [11] was inactive. Further, the “Cytotoxicity (active/inactive call)” value with MDA-MB-231 [16] was “Active”.
In the case of `C=C(C)[C@@H]1CC[C@]2(COC(=O)C(CC)[n+]3ccc(N(C)C)cc3)CC[C@]3(C)[C@H](CC[C@@H]4[C@@]5(C)CC[C@H](OC(=O)C(CC)[n+]6ccc(N(C)C)cc6)C(C)(C)[C@@H]5CC[C@]43C)[C@@H]12` (some centres not stated), the Activity in the series on Liver microsome [1] was 125 nmol/min; in the series with Liver microsome [2], 23.7 nmol/min; in the series with Liver microsome [3], 23.2 nmol/min; in the series with Liver microsome [6], 132 nmol/min; with Liver microsome [18], 130 nmol/min. In addition, the outcome in the series with Hs-578T [4] was Active. In addition, the Ratio in series [5] stood at 1.6; in the series with Liver microsome [7], 3.2; with Liver microsome [9], 1.6; in the series with Liver microsome [13], 3.2; in the series on Liver microsome [14], 1.6; in the series with Liver microsome [17], 3. For the same compound, in the series on Liver microsome [19], the Ratio was 1.6. In addition, the inhibition entry in series [10] is “Active”. In addition, the outcome in the series with Hs-578T [11] was inactive. Further, the “Cytotoxicity (active/inactive call)” value with MDA-MB-231 [16] was “Active”.
